Screening results: PubChem, several laboratories
Most compounds without a hit are left out; they make up all but 27% or so of the library.
CYP2C9 act – activators of human CYP2C9 | P11712 | recombinant CYP2C9, luciferin-H conversion, luminescence; active compounds read high; factor 1 = untreated enzyme, 0 = blocked | activation factor at 5 µM | 1.4% of 96,000 active;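 active means activation factor of 2 or more for CYP2C9 at a 5 µM dose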;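 further: 0 = sulfaphenazole-blocked wells and 1 = vehicle-only wells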
Target sequence (P11712 whole entry, looked up): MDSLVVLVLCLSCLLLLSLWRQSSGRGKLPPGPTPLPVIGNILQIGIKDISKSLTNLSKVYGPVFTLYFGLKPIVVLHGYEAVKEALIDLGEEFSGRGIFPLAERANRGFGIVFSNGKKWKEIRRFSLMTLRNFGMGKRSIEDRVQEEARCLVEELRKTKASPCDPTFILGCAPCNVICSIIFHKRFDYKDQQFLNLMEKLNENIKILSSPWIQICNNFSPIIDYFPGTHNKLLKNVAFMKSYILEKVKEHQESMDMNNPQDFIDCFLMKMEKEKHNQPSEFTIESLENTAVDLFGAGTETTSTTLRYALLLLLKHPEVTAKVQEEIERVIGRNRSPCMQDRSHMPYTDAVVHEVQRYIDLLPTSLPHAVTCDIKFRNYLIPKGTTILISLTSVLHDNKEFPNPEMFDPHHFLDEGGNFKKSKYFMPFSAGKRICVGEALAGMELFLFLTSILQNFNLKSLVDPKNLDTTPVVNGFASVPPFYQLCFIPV
HIV Rev-RRE inh – inhibitors of HIV-1 Rev-RRE RNA interaction | P05866 | Rev peptide-RRE RNA binding, FRET | inhibition, % at 8 µM | 0.79% of 97,000 active | AID 704;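 active means inhibition above the screen-wide mean plus 3 SD, cut at about 35% in these data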;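 further: 0% = median DMSO wells and 100% = median Neomycin B control wells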
Target sequence (P05866 whole entry, looked up): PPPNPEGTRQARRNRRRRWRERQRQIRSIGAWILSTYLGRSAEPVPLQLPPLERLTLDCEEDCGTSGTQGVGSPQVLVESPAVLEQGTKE
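Probe or stimulus: fluorescein-Rev peptide as binding partner; assay system: Cy5-tagged RRE RNA duplex with fluorescein-tagged Rev peptide; timing: 5 min compound–RNA preincubation, then 15 min with peptide, 25 °C; medium: HEPES pH 7.5 buffer with KCl, MgCl2, NaCl and EDTA; signal: fluorescein-to-Cy5 FRET, 480 nm excitation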
CYP2C9 inhib – blocks human cytochrome P450 2C9; P11712; inhibition, % at 5 µM; CYP2C9 Supersomes, luciferin-H conversion, luminescence; 20% of 96,000 active;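 active means blocking of liver enzyme CYP2C9 beyond about 50% at 5 µM, limit read from the data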
Cav3 T inh – blocks human Cav3.2 T-type calcium channel; Cav3.2-expressing cells, Fluo-4 calcium fluorescence FDSS; active compounds read low; B-score at 10 µM; 4% of 100,000 active;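 active means single-dose well whose peak fluorescence ratio is a statistical outlier from its plate by either plate-standardised score or position-corrected B-score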
CYP2C19 inh – blocks human cytochrome P450 2C19 | CYP2C19 Supersomes, luciferin-H EGE luminescence, 30 min | inhibition, % at 5 µM | 21% of 96,000 active | AID 778;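 active means CYP2C19 inhibition above a set limit at 5 µM in the primary screen, cut at about 50% in these data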;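 further: plate controls were negative control wells for no effect and 2.5 mM tranylcypromine positive control for full effect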
CYP2C19 act – increases human CYP2C19 enzyme activity | P33261 | activation factor at 5 µM | recombinant CYP2C19, luciferin-H EGE luminescence; active compounds read high; 0 = fully inhibited enzyme, 1 = untreated enzyme | 96,000 tested, under 10 active | AID 1025;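 active means activation factor of at least 2 at 5 µM in the primary screen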;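 further: 0 = wells with 2.5 mM tranylcypromine and 1 = vehicle-only wells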
* hit, by the source's call; x = no result given.

SMILES	CYP2C9 act	HIV Rev-RRE inh	CYP2C9 inhib	Cav3 T inh	CYP2C19 inh	CYP2C19 act
Nc1cc(-c2ccc(Br)cc2)nn1S(=O)(=O)c1cccc2nsnc12	0.1	-0.2	88.8*	x	96.4*	0
O=C(Oc1cccc(Br)c1)c1cccnc1	1.1	2.9	-9.7	0.266	2.8	1
Cc1ccccc1CN(c1ccc(C(=O)Nc2ccccc2C(=O)N2CCCC2)cc1)S(C)(=O)=O	0.1	15.2	91.3*	x	98.9*	0
COc1ccc([C@H]2C=C3CN(C(=O)OC(C)(C)C)S(=O)(=O)[C@H]3C[C@H]2OC(=O)c2ccc(C(F)(F)F)cc2)cc1	x	x	x	-0.321	x	x
Cc1ccc2c(c1)[nH]c1c(N3CCN(Cc4ccccc4)CC3)ncnc12	0.4	12.7	64.9*	-4.91*	36.2	0.6
Cc1ccc(NC(=O)c2c(-c3c(F)cccc3Cl)noc2C)cc1F	0.1	x	92.0*	-8.29*	83.4*	0.2
O=C(O)C1=C[C@H](c2csc3ccccc23)C[C@H](OCCCCO)O1	x	x	x	-0.248	x	x
O=C(Nc1nccs1)C1CCN(S(=O)(=O)c2cnc[nH]2)CC1	0.1	x	85.7*	0.513	28.9	0.7
CCN(CC)CCNC(=O)Cn1nc(Cc2cccnc2)c2ccccc2c1=O	0.9	4.6	14.8	0.681	-0.6	1
CC(OC(=O)c1cc2sccc2n1C)C(=O)NCc1ccco1 (configuration not stated)	0.2	-1.9	78.6*	-2.36	90.0*	0.1
CCN(C(=O)CN1CCN(C)CC1)c1cccc2ccccc12	1.1	3.6	-6.5	1.95	-13.6	1.1
Cc1sc(NC(=O)c2ccco2)c(CN2CCN(c3ccccc3)CC2)c1C	0.2	-4.2	80.4*	x	72.1*	0.3
Cc1cc(C)nc(/N=C/c2c(O)n(C)c(=O)n(C)c2=O)n1	1.1	x	-5.0	x	-4.3	1
COc1cc(-c2noc(CCCC(=O)NC3CCCCC3)n2)cc(OC)c1OC	0.9	7.1	8.8	1.03	66.0*	0.3
CC(C)CCNC(=O)CN(Cc1ccc2c(c1)OCO2)C(=O)Cn1nnc(-c2cccs2)n1	0.1	3.5	91.7*	-3.39	47.7	0.5
O=C(NCc1ccco1)c1cc(-c2ccncc2)nc2ccccc12	0.4	2.1	57.3*	-5.77*	80.2*	0.2
Cc1ccccc1NC(=O)CSCC(=O)Nc1ccccc1C	0.6	0.0	39.6	0.215	72.2*	0.3
CN1/C(=C\C(=O)c2ccco2)c2ccccc2CC1(C)C	0.8	-3.7	17.2	-0.161	5.9	0.9
Fc1cccc(Cl)c1Cn1nnc2c(-n3ccnc3)ncnc21	0.3	x	66.4*	0.559	94.9*	0.1
CCOC(=O)COc1cc2c(C(=O)OCC)c(C)oc2cc1Br	1	7.2	-0.8	-0.293	30.4	0.7
O=C1CC(NC23CC4CC(CC(C4)C2)C3)C(=O)N1c1ccc2c(c1)OCO2 (configuration not stated)	1	2.4	2.4	1.46	7.1	0.9
Cc1cccc(C)c1N1CCN(S(=O)(=O)c2ccc(F)cc2)CC1	0.1	15.0	93.4*	1.31	96.7*	0
CC(C)(C)NS(=O)(=O)c1ccc(CCC(=O)NCc2ccc3c(c2)OCO3)cc1	x	5.1	x	-0.00412	x	x
CS(=O)(=O)N(Cc1ccccc1)c1ccc(C(=O)NCc2ccccc2)cc1	0.5	11.3	53.4*	0.0386	62.1*	0.4
Cc1ccc(C(=O)Nc2nc(=O)n(C(=O)c3ccccc3Cl)s2)cc1	0.1	1.4	93.5*	-6.06*	65.7*	0.3
SMILES	CYP2C9 act	HIV Rev-RRE inh	CYP2C9 inhib	Cav3 T inh	CYP2C19 inh	CYP2C19 act
COc1ccc(Nc2nc(N)nc(CN3CCOCC3)n2)cc1	1.2	1.1	-15.3	0.211	2.7	1
COc1ccc(Cl)cc1NC(=O)CSc1nncn1-c1cccnc1	0.7	8.7	33.9	1.01	93.8*	0.1
COc1ccc(S(=O)(=O)N2CCc3ccccc32)cc1C(=O)OCc1c(C)noc1C	0	11.8	98.9*	-0.749	94.6*	0.1
COc1cccc(-n2c(SCC(N)=O)nc3c([nH]c4ccccc43)c2=O)c1	0.5	x	51.6*	x	2.9	1
COc1ccc(Cn2c(SC)nc3ccccc32)cc1[N+](=O)[O-]	0.7	7.2	28.4	0.15	21.8	0.8
C/C(=N/OCC(=O)Nc1ccc(C)cc1C)c1cccs1	0	4.4	98.4*	-1.23	93.4*	0.1
COc1ccc(-c2nsc(C(=O)N(c3ccc(F)cc3)C(C(=O)NC3CCCC3)c3ccc(OC)cc3)c2N)cc1 (configuration not stated)	0.9	x	9.7	-3.43	-6.5	1.1
O=C(C1COc2ccccc2O1)N1CCn2c(nc3ccccc32)C1 (configuration not stated)	0.8	0.8	23.3	1.56	84.7*	0.2
CCOC(=O)N1CCN(C(=O)c2ccc3c(c2)sc2nc(-c4ccccc4)cn23)CC1	0.4	2.9	57.3*	0.073	49.2	0.5
CCCCn1c(=O)[nH]c(=O)c2c1nc(-c1ccsc1)n2Cc1ccccc1	1	23.1	4.8	-0.744	18.0	0.8
COc1cc(C(C(=O)NC2CCCCC2)N(Cc2cccs2)C(=O)Cc2c[nH]c3ccccc23)cc(OC)c1OC (configuration not stated)	0.4	-3.0	57.5*	-6.46*	73.4*	0.3
CCCCn1c(CN2CCOCC2)nc2c1c(=O)n(C)c(=O)n2C	1.2	x	-18.1	-0.146	-17.3	1.2
COC(C[C@@H]1O[C@H]1[C@H](O)[C@@H](C)OCc1ccccc1)OC	x	x	x	-0.0264	x	x
CC1Cc2nc(SCC(=O)N3CCCC3)n(C)c(=O)c2S1 (configuration not stated)	0.9	x	7.5	1.39	-9.9	1.1
COC(=O)C(Cc1cnc[nH]1)NC(=O)C1CCC(=O)N1 (configuration not stated)	0.9	9.0	13.6	-0.257	-0.9	1
CCOc1ccc(OCC)c(NC(=O)C2CCN(S(=O)(=O)c3cccnc3)CC2)c1	0.7	6.3	32.3	0.759	54.6*	0.5
CCCCCCCCCCC[C@@H](C[C@@H]1OC(=O)[C@H]1CCCCCC)OC(=O)[C@H](CC(C)C)NC=O	x	x	x	-0.257	x	x
Cc1nn(Cc2ccccc2)c(Cl)c1C(=O)OCc1nnc(-c2ccccc2)o1	0.1	8.4	85.7*	-4.98*	92.1*	0.1
O=C(NCc1ccccc1)C(c1cccnc1)N(Cc1ccco1)C(=O)c1ccccn1 (configuration not stated)	0.7	3.6	32.2	-0.169	8.0	0.9
COc1ccc(CCNC(=O)CC2Oc3ccc(Cl)cc3NC2=O)cc1OC (configuration not stated)	1.5	-1.3	-50.7	-0.69	58.8*	0.4
Cc1cccc(OCCn2c(S(=O)(=O)O)nc3ccccc32)c1	0.7	-0.7	35.0	0.0592	10.7	0.9
CC(C)NC(=O)C(Sc1ccccc1)c1ccccc1 (configuration not stated)	0.4	0.8	62.1*	-0.291	96.3*	0
Cc1cc(Cl)ccc1Oc1ncc(-c2ccc(Cl)cc2)cn1	1	1.9	3.3	1.3	23.6	0.8
